Experimental data published in ChEMBL document CHEMBL1127697, “New N alpha-guanidinobenzoyl derivatives of hirudin-54-65 containing stabilized carboxyl or phosphoryl groups on the side chain of phenylalanine-63” (1994).
Residues, ends and D or L forms follow the SMILES beside them.

Columns and labels:
Type in all cases: functional
Rattus norvegicus [1] = species: Rattus norvegicus; assay: Concentration that doubles thrombin time (inhibition of fibrin clot) in rats
How it was run: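 Plasma was incubated 2 min at 37 °C with inhibitor or vehicle, then thrombin (1.5 NIH/mL) was added and clotting time read on a coagulometer. Value is the µM concentration that doubles thrombin time relative to the no-inhibitor control.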

Rattus norvegicus [2] = assay: Activated partial thromboplastin time at 1.5 min following intravenous administration in rats at a dose 8 mg/kg
How it was run: (§1)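 Sprague-Dawley rats (300–400 g) anesthetized with pentobarbital sodium (60 mg/kg ip). Peptide (1 mL) given iv via cannulated jugular vein. Carotid blood (1.5 mL) drawn 30 min before and at 1.5–60 min after dosing, then centrifuged 15 min at 3000g to platelet-poor plasma. APTT read on a coagulometer: plasma mixed with thromboplastin at 37 °C. Expressed as % of untreated animals; n = 4–6 independent experiments.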

Rattus norvegicus [3] = assay: Activated partial thromboplastin time at 15 min following intravenous administration in rats at a dose 8 mg/kg; how it was run: as §1
Rattus norvegicus [4] = assay: Activated partial thromboplastin time at 30 min following intravenous administration in rats at a dose 8 mg/kg; how it was run: as §1
Rattus norvegicus [5] = assay: Activated partial thromboplastin time at 60 min following intravenous administration in rats at a dose 8 mg/kg; how it was run: as §1
Rattus norvegicus [6] = assay: Activated partial thromboplastin time at 3 min following intravenous administration in rats at a dose 8 mg/kg; how it was run: as §1
Rattus norvegicus [7] = assay: Activated partial thromboplastin time at 5 min following intravenous administration in rats at a dose 8 mg/kg; how it was run: as §1

How did the Ctt2 (Rattus norvegicus [1]) turn out when `CC[C@H](C)[C@H](NC(=O)C1C2CCC(CC2)N1C(=O)[C@H](CCC(=O)O)NC(=O)C(Cc1ccccc1)NC(=O)[C@H](CC(=O)O)NC(=O)CNC(=O)c1ccc(NC(=N)N)cc1)C(=O)N1CCC[C@H]1C(=O)N[C@@H](CCC(=O)O)C(=O)N[C@@H](CCC(=O)O)C(=O)N[C@H](Cc1ccc(CC(=O)O)cc1)C(=O)N[C@@H](CC(C)C)C(=O)N[C@H](CCC(=O)O)C(=O)O` (stereo in doubt) was run?
Its Ctt2 is 50 µM.

How did the Ctt2 (Rattus norvegicus [1]) turn out when `CC[C@H](C)[C@H](NC(=O)C1C2CCC(CC2)N1C(=O)[C@H](CCC(=O)O)NC(=O)[C@H](Cc1ccccc1)NC(=O)[C@H](CC(=O)O)NC(=O)CNC(=O)c1ccc(NC(=N)N)cc1)C(=O)N1CCC[C@H]1C(=O)N[C@@H](CCC(=O)O)C(=O)N[C@@H](CCC(=O)O)C(=O)N[C@@H](Cc1ccc(O)cc1)C(=O)N[C@@H](CC(C)C)C(=O)O` (stereo partly drawn) (HELM PEPTIDE1{[N=C(N)Nc1ccc(C(=O)[*:2])cc1].G.D.F.E.[O=C(C1C2CCC(CC2)N1[*:1])[*:2]].I.P.E.E.Y.L}$$$$V2.0) was run?
Its Ctt2 is 16.5 µM.

And the Baseline (Rattus norvegicus [2])?
The Baseline was 136%.

What about the Baseline (Rattus norvegicus [3]) of the same compound?
Its Baseline is 108%.

And the Baseline (Rattus norvegicus [4])?
Its Baseline is 100%.

And the Baseline (Rattus norvegicus [5])?
Its Baseline is 98%.

And the Baseline (Rattus norvegicus [6])?
Its Baseline is 123%.

What about the Baseline (Rattus norvegicus [7]) of the same compound?
The Baseline was 115%.

For `CC[C@H](C)[C@H](NC(=O)C1C2CCC(CC2)N1C(=O)[C@H](CCC(=O)O)NC(=O)[C@H](Cc1ccccc1)NC(=O)[C@H](CC(=O)O)NC(=O)CNC(=O)c1ccc(NC(=N)N)cc1)C(=O)N1CCC[C@H]1C(=O)N[C@@H](CCC(=O)O)C(=O)N[C@@H](CCC(=O)O)C(=O)N[C@@H](Cc1ccc(P(=O)(O)O)cc1)C(=O)N[C@@H](CC(C)C)C(=O)N[C@H](CCC(=O)O)C(=O)O` (stereo partly drawn), which Ctt2 (Rattus norvegicus [1]) is on record?
Its Ctt2 is 2.8 µM.

And the Baseline (Rattus norvegicus [2])?
Its Baseline is 252%.

And the Baseline (Rattus norvegicus [3])?
Its Baseline is 200%.

And the Baseline (Rattus norvegicus [4])?
Its Baseline is 181%.

And the Baseline (Rattus norvegicus [5])?
The Baseline was 187%.

What about the Baseline (Rattus norvegicus [6]) of the same compound?
The Baseline was 225%.

And the Baseline (Rattus norvegicus [7])?
The Baseline was 217%.

`CC[C@H](C)[C@H](NC(=O)C1C2CCC(CC2)N1C(=O)[C@H](CCC(=O)O)NC(=O)[C@H](Cc1ccccc1)NC(=O)[C@H](CC(=O)O)NC(=O)CNC(=O)c1ccc(NC(=N)N)cc1)C(=O)N1CCC[C@H]1C(=O)N[C@@H](CCC(=O)O)C(=O)N[C@@H](CCC(=O)O)C(=O)N[C@@H](Cc1ccc(O)cc1)C(=O)N[C@@H](CC(C)C)C(=O)N[C@H](CCC(=O)O)C(=O)O` (stereo partly drawn) was tested. Which Ctt2 (Rattus norvegicus [1]) did it give?
Its Ctt2 is 4.8 µM.

What about the Baseline (Rattus norvegicus [2]) of the same compound?
Its Baseline is 158%.

And the Baseline (Rattus norvegicus [3])?
The Baseline was 115%.

What about the Baseline (Rattus norvegicus [4]) of the same compound?
The Baseline was 111%.

What about the Baseline (Rattus norvegicus [5]) of the same compound?
The Baseline was 96%.

And the Baseline (Rattus norvegicus [6])?
Its Baseline is 145%.

And the Baseline (Rattus norvegicus [7])?
The Baseline was 133%.

How did the Ctt2 (Rattus norvegicus [1]) turn out when `CC[C@H](C)[C@H](NC(=O)C1C2CCC(CC2)N1C(=O)[C@H](CCC(=O)O)NC(=O)[C@H](Cc1ccccc1)NC(=O)[C@H](CC(=O)O)NC(=O)CNC(=O)c1ccc(NC(=N)N)cc1)C(=O)N1CCC[C@H]1C(=O)N[C@@H](CCC(=O)O)C(=O)N[C@@H](CCC(=O)O)C(=O)N[C@@H](Cc1ccc(O)cc1P(=O)(O)O)C(=O)N[C@@H](CC(C)C)C(=O)N[C@H](CCC(=O)O)C(=O)O` (stereo partly drawn) was run?
Its Ctt2 is 4 µM.

And the Baseline (Rattus norvegicus [2])?
The Baseline was 265%.

What about the Baseline (Rattus norvegicus [3]) of the same compound?
Its Baseline is 192%.

And the Baseline (Rattus norvegicus [4])?
The Baseline was 164%.

And the Baseline (Rattus norvegicus [5])?
Its Baseline is 163%.

What about the Baseline (Rattus norvegicus [6]) of the same compound?
Its Baseline is 244%.

And the Baseline (Rattus norvegicus [7])?
Its Baseline is 217%.

Which results are given for `CC[C@H](C)[C@H](NC(=O)C1C2CCC(CC2)N1C(=O)[C@H](CCC(=O)O)NC(=O)[C@H](Cc1ccccc1)NC(=O)[C@H](CC(=O)O)NC(=O)CNC(=O)c1ccc(NC(=N)N)cc1)C(=O)N1CCC[C@H]1C(=O)N[C@@H](CCC(=O)O)C(=O)N[C@@H](CCC(=O)O)C(=O)N[C@@H](Cc1ccc(OP(=O)(O)O)cc1)C(=O)N[C@@H](CC(C)C)C(=O)N[C@H](CCC(=O)O)C(=O)O` (stereo partly drawn)?
Ctt2 (Rattus norvegicus [1]): 0.9 µM; Baseline (Rattus norvegicus [2]): 201%; Baseline (Rattus norvegicus [3]): 125%; Baseline (Rattus norvegicus [4]): 110%; Baseline (Rattus norvegicus [5]): 107%; Baseline (Rattus norvegicus [6]): 162%; Baseline (Rattus norvegicus [7]): 147%

What does the source list for `CC[C@H](C)[C@H](NC(=O)C1C2CCC(CC2)N1C(=O)[C@H](CCC(=O)O)NC(=O)[C@H](Cc1ccccc1)NC(=O)[C@H](CC(=O)O)NC(=O)CNC(=O)c1ccc(NC(=N)N)cc1)C(=O)N1CCC[C@H]1C(=O)N[C@@H](CCC(=O)O)C(=O)N[C@@H](CCC(=O)O)C(=O)N[C@@H](Cc1ccc(CC(=O)O)cc1)C(=O)N[C@@H](CC(C)C)C(=O)N[C@H](CCC(=O)O)C(=O)O` (stereo partly drawn)?
Ctt2 (Rattus norvegicus [1]): 1 µM; Baseline (Rattus norvegicus [2]): 213%; Baseline (Rattus norvegicus [3]): 149%; Baseline (Rattus norvegicus [4]): 141%; Baseline (Rattus norvegicus [5]): 118%; Baseline (Rattus norvegicus [6]): 205%; Baseline (Rattus norvegicus [7]): 188%
